This is an account of results in ChEMBL document CHEMBL3244334, “Synthesis of pyridinium analogues of acetylcholine and their interactions with intestinal muscarinic receptors” (J Med Chem, 1979).

Active and inactive are the calls of the source. The calls are words filed in the database; no cut-off is given here.

Data set [1] is filed under the species Cavia porcellus. The data set is described as follows: Agonist activity at muscarinic acetylcholine receptor in guinea pig ileum assessed as longitudinal muscle contraction measured every 20 mins in presence of 10 uM competitive nicotinic antagonist hexamethonium chloride. It counts as tissue-based. In short, it runs like this:
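Isolated ileal muscle in a bath with 10 μM hexamethonium chloride to block ganglionic stimulation. Cumulative concentration-response curves to the test agonist and to acetyl-β-methylcholine (reference agonist) were built alternately on one preparation every 20 min. pD₂ was derived from the curves, n = 15 per drug, means ± SD.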

The species named for data set [2] is Cavia porcellus. The data set is described as follows: Agonist activity at muscarinic acetylcholine receptor in guinea pig ileum assessed as longitudinal muscle contraction measured every 20 mins in absence of 10 uM competitive nicotinic antagonist hexamethonium chloride. It counts as tissue-based. Put shortly:
(§1)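 Isolated ileal muscle, cumulative agonist dose-response curves built every 20 min, read as contraction. pD2 derived; n = 15. Hexamethonium either left out of the bath or raised from 10 to 100 μM.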

For data set [3], the species on record is Cavia porcellus. Kind of data set: Agonist activity at muscarinic acetylcholine receptor in guinea pig ileum assessed as longitudinal muscle contraction measured every 20 mins in presence of 100 uM competitive nicotinic antagonist hexamethonium chloride. It counts as tissue-based. In short, it runs like this: as §1
The species named for data set [4] is Cavia porcellus. The data set is described as follows: Agonist activity at muscarinic acetylcholine receptor in guinea pig ileum assessed as longitudinal muscle contraction measured every 20 mins in presence of 0.05 uM physostigmine. The format is tissue-based.
Data set [5] in a line: Competitive antagonist activity at muscarinic acetylcholine receptor in guinea pig ileum assessed as inhibition of acetyl-beta-methylcholine-induced longitudinal muscle contraction administered 10 mins prior to acetyl-beta-methylcholine induction measured every 20 mins in presence of 10 uM competitive nicotinic antagonist hexamethonium chloride. Particulars: Cavia porcellus, read-out: pA2 (converted). It counts as tissue-based. Put shortly: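 Ileal muscle was pretreated for 10 min with a single antagonist dose, then a cumulative acetyl-β-methylcholine concentration-response curve was run, with 10 μM hexamethonium chloride in the bath. Lachesine was the reference antagonist, run the same way. Rightward shift of the log concentration-response curves and any change in shape or maximum were assessed. Values are means ± SD.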

Data set [6] can be described thus: Competitive antagonist activity at muscarinic acetylcholine receptor in guinea pig ileum assessed as inhibition of 1-(2-acetoxyethyl)pyridinium iodide-induced longitudinal muscle contraction administered 10 mins prior to 1-(2-acetoxyethyl)pyridinium iodide induction measured every 20 mins in presence of 10 uM competitive nicotinic antagonist hexamethonium chloride. The format is tissue-based. Particulars: Cavia porcellus, read-out: pA2 (converted). Put shortly: (§2)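 Ileal muscle in 10 μM hexamethonium chloride. Tissue conditioned with a single antagonist dose for 10 min before cumulative dose-response curves to the pyridinium agonist. Points are means of equipotent agonist concentrations giving standard responses, from 6–8 experiments.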

For data set [7], the system named is Cavia porcellus. The data set is described as follows: Non-competitive antagonist activity at muscarinic acetylcholine receptor in guinea pig ileum assessed as inhibition of 1-(2-acetoxyethyl)pyridinium iodide-induced longitudinal muscle contraction at 0.1 uM administered 10 mins prior to 1-(2-acetoxyethyl)pyridinium iodide induction measured every 20 mins in presence of 10 uM competitive nicotinic antagonist hexamethonium chloride. The format is tissue-based. In short, it runs like this: as §2

The target of data set [8] is Acetylcholinesterase (Electrophorus electricus) (UniProt O42275). The data set is described as follows: Inhibition of electric eel acetylcholinesterase using acetylcholine as substrate at 3 x 10^-5 M relative to control. In short, it runs like this: (§3)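 Electric eel AChE; substrate 1 mM ACh. Inhibition taken as the lowered rate of ACh decomposition, measured by pH-stat titration. Six experiments per value, reported as means ± SD.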
Sequence of Acetylcholinesterase (Electrophorus electricus) (O42275 24-633 limits assumed): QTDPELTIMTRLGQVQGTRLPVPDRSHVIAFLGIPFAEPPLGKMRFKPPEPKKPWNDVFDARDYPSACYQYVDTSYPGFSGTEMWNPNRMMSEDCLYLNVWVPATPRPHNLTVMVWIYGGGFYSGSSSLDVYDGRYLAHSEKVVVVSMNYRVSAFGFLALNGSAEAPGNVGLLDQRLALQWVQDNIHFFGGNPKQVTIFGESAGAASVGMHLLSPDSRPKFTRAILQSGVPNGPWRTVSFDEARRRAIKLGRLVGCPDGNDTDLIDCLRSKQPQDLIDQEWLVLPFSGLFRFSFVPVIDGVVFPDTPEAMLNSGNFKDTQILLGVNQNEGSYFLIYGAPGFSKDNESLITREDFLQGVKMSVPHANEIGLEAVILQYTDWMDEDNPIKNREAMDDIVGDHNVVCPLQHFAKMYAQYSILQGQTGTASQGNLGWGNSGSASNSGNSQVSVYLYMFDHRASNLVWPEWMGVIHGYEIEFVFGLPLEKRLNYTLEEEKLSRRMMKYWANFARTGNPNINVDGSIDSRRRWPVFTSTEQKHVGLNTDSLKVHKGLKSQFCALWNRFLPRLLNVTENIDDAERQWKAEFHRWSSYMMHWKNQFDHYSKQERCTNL

Data set [9] has the same target. Kind of data set: Inhibition of electric eel acetylcholinesterase using acetylcholine as substrate at 10^-3 M relative to control. Put shortly: as §3
The species entered for data set [10] is Cavia porcellus. The data set is described as follows: Agonist activity at muscarinic acetylcholine receptor in guinea pig ileum assessed as longitudinal muscle contraction at 3 x 10^-5 M in presence of 10 uM competitive nicotinic antagonist hexamethonium chloride relative to control. It counts as tissue-based.
The species named for data set [11] is Cavia porcellus. Kind of data set: Agonist activity at muscarinic acetylcholine receptor in guinea pig ileum assessed as longitudinal muscle contraction at 10^-3 M in presence of 10 uM competitive nicotinic antagonist hexamethonium chloride relative to control. The format is tissue-based.
The nature of data set [12]: Toxicity in NMRI mouse. The format is organism-based. Particulars: in vivo.
Data set [13] is filed under the species Cavia porcellus. Kind of data set: Agonist activity at muscarinic acetylcholine receptor in guinea pig ileum assessed as longitudinal muscle contraction at 10^-6 M in presence of 10 uM competitive nicotinic antagonist hexamethonium chloride relative to control. It counts as tissue-based.
The species named for data set [14] is Cavia porcellus. The data set is described as follows: Agonist activity at muscarinic acetylcholine receptor in guinea pig ileum assessed as longitudinal muscle contraction at 10^-4 in presence of 10 uM competitive nicotinic antagonist hexamethonium chloride relative to control. It counts as tissue-based.
Data set [15] concerns the target Acetylcholinesterase (Electrophorus electricus) (UniProt O42275). Particulars: 10^-6 M.
Data set [16] has the same target. Kind of data set: Inhibition of electric eel acetylcholinesterase using acetylcholine as substrate at 10^-5 M relative to control. Put shortly: as §3
For data set [17] the target is unchanged. The data set is described as follows: Inhibition of electric eel acetylcholinesterase using acetylcholine as substrate at 3 x 10^-4 M relative to control. In short, it runs like this:
as §3

Data set [18] is filed under the species Cavia porcellus. Kind of data set: Agonist activity at muscarinic acetylcholine receptor in guinea pig ileum assessed as longitudinal muscle contraction at 10^-5 M in presence of 10 uM competitive nicotinic antagonist hexamethonium chloride relative to control. The format is tissue-based.
For data set [19], the species on record is Cavia porcellus. Kind of data set: Agonist activity at muscarinic acetylcholine receptor in guinea pig ileum assessed as longitudinal muscle contraction at 3 x 10^-4 M in presence of 10 uM competitive nicotinic antagonist hexamethonium chloride relative to control. It counts as tissue-based.

`CC(=O)OC(C)C[N+](C)(C)C` (configuration not stated): the pD2 in the data set listed under Cavia porcellus [1] is 7.02. The outcome in the data set filed under Cavia porcellus [2], in the data set listed under Cavia porcellus [3] and in the data set filed under Cavia porcellus [4] was Active.

With `CC[N+](C)(C)CCOC(=O)C(O)(c1ccccc1)c1ccccc1` [LACHESINE CHLORIDE], the Kb is 0.0024 µM in [5] and 0.00219 µM in [6]. The inhibition entry with Cavia porcellus [7] was “Active”.

As to `CC(=O)OCC[n+]1ccc(C)cc1.[Br-]`, the inhibition in data set [8] amounted to 42.5%; in data set [9], 77.4%. The %max in the data set filed under Cavia porcellus [10] and in the data set filed under Cavia porcellus [11] was 0% in each case. The compound further returned an LD50 in data set [12] of 2000 µmol/kg. The Kb in data set [5] was 372 µM.

For the compound `CC(=O)OCC[n+]1ccccc1`, the %max in the data set filed under Cavia porcellus [13] stood at 0%; in the data set filed under Cavia porcellus [14], 89%. Moreover, the pD2 in the data set filed under Cavia porcellus [1] worked out at 4.62. Moreover, the result in the data set listed under Cavia porcellus [2], in the data set listed under Cavia porcellus [3] and in the data set filed under Cavia porcellus [4] was Active. In data set [15], this compound displayed an inhibition of 23.9%.

As for `CC(=O)OCC[n+]1ccc(C(C)(C)C)cc1.[Br-]`, the values for the inhibition in data set [16] and in data set [17] were 32.3% and 66.2%, respectively. In addition, the %max in the data set filed under Cavia porcellus [18] and in the data set listed under Cavia porcellus [19] was 0% in each case. Moreover, the LD50 in data set [12] is 2000 µmol/kg. For the same compound, the Kb in data set [5] is 37.2 µM; in data set [6], 30.2 µM.
